As a reminder, the Ki is a dissociation constant, usually derived from enzyme kinetics or from competition with a known ligand. One may read the inhibition as the relative decrease from the control value, in per cent.

Molecules are shown by their SMILES.

The target of test [1] is T1, 5-hydroxytryptamine receptor 7 (Homo sapiens, UniProt P34969). The experiment in a line: Displacement of [3H]5-HT from human 5-HT7 receptor expressed in HEK293 cells after 30 mins by microbeta counting analysis. The test is classed as cell-based. (In a radioligand displacement assay an active substance lowers the binding of a labelled ligand.)
T1 sequence (P34969 whole entry): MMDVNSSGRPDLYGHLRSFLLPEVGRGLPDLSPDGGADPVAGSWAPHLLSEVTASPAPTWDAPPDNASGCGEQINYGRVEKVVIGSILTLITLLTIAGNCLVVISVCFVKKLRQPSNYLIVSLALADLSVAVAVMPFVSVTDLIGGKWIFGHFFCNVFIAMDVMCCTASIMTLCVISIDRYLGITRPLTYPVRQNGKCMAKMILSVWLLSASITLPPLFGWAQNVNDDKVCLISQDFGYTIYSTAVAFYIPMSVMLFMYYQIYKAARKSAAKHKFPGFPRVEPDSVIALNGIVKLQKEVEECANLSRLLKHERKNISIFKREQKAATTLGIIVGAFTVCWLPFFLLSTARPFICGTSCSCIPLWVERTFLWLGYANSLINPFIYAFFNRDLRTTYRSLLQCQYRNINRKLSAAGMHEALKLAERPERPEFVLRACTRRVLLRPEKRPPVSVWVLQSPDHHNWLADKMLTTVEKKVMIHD
Test [2] has as its target T1, 5-hydroxytryptamine receptor 7. Briefly: Antagonist activity at human 5-HT7 receptor expressed in CHO cells assessed as residual 5-HT-stimulated cAMP accumulation at 1 uM relative to control.
Test [3] shares this target. The experiment in a line: Displacement of [3H]5-HT from human 5-HT7 receptor expressed in HEK293 cells at 10^-5 mol/L after 30 mins by microbeta counting analysis. The test is classed as cell-based. In short, it runs like this: (§1)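 Membranes incubated 30 min at 25 °C with 5 nmol/L [3H]5-HT in 50 mM Tris-HCl pH 7.4 containing pargyline, CaCl2 and ascorbic acid, with the test compound at a single fixed concentration. Non-specific binding with 100 µM cold 5-HT; separation by filtration; result reported as % displacement.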

Test [4] shares this target. The experiment in a line: Displacement of [3H]5-HT from human 5-HT7 receptor expressed in HEK293 cells at 10^-6 mol/L after 30 mins by microbeta counting analysis. The test is classed as cell-based. The method, boiled down: as §1
Test [5] has as its target T2, 5-hydroxytryptamine receptor 1A (Homo sapiens) (UniProt P08908).
T2 sequence (whole entry): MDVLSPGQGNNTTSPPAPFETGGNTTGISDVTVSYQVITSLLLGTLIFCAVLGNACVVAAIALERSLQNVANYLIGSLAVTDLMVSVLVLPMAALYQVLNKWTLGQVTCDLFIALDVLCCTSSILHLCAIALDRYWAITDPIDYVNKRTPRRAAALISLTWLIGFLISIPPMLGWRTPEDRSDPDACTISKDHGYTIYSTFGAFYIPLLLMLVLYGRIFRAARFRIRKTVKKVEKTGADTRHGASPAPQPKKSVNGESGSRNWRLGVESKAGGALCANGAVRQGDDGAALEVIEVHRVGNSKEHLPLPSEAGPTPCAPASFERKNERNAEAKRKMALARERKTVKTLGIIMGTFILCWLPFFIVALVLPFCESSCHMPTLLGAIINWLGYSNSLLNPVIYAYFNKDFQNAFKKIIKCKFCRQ
Briefly: Displacement of [3H]-8-OH-DPAT from human recombinant 5-HT1A receptor expressed in HEK293 cells at 1 uM by scintillation counting analysis relative to control. The test is classed as cell-based.

For test [6], the target named is 5-hydroxytryptamine receptor 1B (Homo sapiens) (UniProt P28222). Briefly: Binding affinity to recombinant human 5-HT1B receptor expressed in CHO cells at 1 uM by radioligand displacement assay relative to control. The test is classed as cell-based.
5-hydroxytryptamine receptor 1B (Homo sapiens), sequence (P28222 whole entry): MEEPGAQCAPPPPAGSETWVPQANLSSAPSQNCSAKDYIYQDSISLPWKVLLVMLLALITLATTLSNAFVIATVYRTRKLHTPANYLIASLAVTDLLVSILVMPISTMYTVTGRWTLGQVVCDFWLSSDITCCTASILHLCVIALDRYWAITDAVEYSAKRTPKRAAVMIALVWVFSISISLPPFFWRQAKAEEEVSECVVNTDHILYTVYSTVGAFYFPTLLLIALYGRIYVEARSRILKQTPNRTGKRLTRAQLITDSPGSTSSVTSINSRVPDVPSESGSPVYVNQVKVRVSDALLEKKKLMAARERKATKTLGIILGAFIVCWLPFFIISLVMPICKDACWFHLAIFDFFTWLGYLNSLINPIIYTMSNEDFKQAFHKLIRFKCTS
The target in test [7] is 5-hydroxytryptamine receptor 1D (Rattus norvegicus) (UniProt P28565). The experiment in a line: Binding affinity to rat recombinant 5-HT1D receptor expressed in CHO cells at 1 uM by radioligand displacement assay relative to control. The test is classed as cell-based.
5-hydroxytryptamine receptor 1D (Rattus norvegicus), sequence (P28565 whole entry): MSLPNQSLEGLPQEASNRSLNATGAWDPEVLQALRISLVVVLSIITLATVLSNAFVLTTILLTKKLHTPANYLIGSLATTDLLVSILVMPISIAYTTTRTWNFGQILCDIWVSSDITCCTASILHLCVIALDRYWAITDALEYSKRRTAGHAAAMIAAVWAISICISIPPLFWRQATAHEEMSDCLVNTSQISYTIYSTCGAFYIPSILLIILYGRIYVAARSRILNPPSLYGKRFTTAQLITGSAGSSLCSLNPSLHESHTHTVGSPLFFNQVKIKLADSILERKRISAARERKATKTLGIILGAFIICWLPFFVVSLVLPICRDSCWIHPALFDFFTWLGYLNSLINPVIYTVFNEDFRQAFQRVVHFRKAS
Test [8] concerns the target 5-hydroxytryptamine receptor 2A (Homo sapiens) (UniProt P28223). Briefly: Binding affinity to human recombinant 5-HT2A receptor expressed in HEK293 cells at 1 uM by radioligand displacement assay relative to control. The test is classed as cell-based.
Test [9] addresses 5-hydroxytryptamine receptor 2B (Homo sapiens) (UniProt P41595). The experiment in a line: Binding affinity to human recombinant 5-HT2B receptor expressed in CHO cells at 1 uM by radioligand displacement assay relative to control. The test is classed as cell-based.
Test [10] addresses T3, 5-hydroxytryptamine receptor 2C (Homo sapiens) (UniProt P28335).
T3 sequence (whole entry): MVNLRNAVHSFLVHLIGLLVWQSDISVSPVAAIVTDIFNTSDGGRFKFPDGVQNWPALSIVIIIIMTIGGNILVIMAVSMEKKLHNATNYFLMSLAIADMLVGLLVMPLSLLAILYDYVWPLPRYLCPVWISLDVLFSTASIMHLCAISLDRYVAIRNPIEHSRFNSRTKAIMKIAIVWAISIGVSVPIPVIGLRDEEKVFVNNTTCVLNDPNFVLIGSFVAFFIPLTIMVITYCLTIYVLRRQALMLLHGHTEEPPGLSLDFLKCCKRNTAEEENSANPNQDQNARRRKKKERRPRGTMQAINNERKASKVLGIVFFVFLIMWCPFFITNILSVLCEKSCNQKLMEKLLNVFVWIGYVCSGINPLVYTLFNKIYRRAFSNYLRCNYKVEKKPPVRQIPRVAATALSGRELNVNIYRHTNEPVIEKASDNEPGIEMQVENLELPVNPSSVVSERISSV
Briefly: Binding affinity to human recombinant 5-HT2C receptor expressed in HEK293 cells at 1 uM after 30 mins by radioligand displacement assay relative to control. The test is classed as cell-based.

Test [11] has as its target T4, 5-hydroxytryptamine receptor 3A (Homo sapiens) (UniProt P46098).
T4 sequence (whole entry): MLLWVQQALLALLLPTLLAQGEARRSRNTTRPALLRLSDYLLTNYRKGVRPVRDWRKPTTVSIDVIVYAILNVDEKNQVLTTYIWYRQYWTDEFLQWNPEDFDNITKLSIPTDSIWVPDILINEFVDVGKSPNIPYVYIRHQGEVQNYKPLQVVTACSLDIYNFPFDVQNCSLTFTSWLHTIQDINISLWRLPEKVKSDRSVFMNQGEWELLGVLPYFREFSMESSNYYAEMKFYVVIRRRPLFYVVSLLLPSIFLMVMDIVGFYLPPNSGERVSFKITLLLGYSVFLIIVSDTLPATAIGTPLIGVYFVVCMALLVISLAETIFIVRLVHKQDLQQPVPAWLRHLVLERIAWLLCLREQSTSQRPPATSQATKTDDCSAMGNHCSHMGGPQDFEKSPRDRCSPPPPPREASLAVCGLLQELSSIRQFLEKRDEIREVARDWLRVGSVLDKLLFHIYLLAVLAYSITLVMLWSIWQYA
Briefly: Binding affinity to human 5-HT3 receptor at 1 uM by radioligand displacement assay relative to control.

The target in test [12] is 5-hydroxytryptamine receptor 4 (Homo sapiens) (UniProt Q13639). Briefly: Binding affinity to human recombinant 5-HT4E receptor expressed in CHO cells at 1 uM after 30 mins by radioligand displacement assay relative to control. The test is classed as cell-based.
5-hydroxytryptamine receptor 4 (Homo sapiens), sequence (Q13639 whole entry): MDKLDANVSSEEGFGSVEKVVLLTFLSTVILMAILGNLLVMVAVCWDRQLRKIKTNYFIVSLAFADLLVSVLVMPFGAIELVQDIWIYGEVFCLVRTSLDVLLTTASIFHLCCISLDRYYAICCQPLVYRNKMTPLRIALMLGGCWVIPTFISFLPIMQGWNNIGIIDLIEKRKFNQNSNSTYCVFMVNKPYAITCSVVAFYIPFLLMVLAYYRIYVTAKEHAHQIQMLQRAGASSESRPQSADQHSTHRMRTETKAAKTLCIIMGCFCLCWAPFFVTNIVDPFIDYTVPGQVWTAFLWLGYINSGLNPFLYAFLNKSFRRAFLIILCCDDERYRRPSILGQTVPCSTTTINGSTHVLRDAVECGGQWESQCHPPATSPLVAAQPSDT
Test [13] addresses 5-hydroxytryptamine receptor 5A (Homo sapiens) (UniProt P47898). The experiment in a line: Displacement of [3H]LSD from human recombinant 5-HT5A receptor expressed in HEK293 cells at 1 uM after 120 mins by scintillation counting analysis relative to control. The test is classed as cell-based.
Test [14] addresses 5-hydroxytryptamine receptor 6 (Homo sapiens) (UniProt P50406). The experiment in a line: Binding affinity to human recombinant 5-HT6 receptor expressed in CHO cells at 1 uM after 30 mins by radioligand displacement assay relative to control. The test is classed as cell-based.
Test [15] addresses T1, 5-hydroxytryptamine receptor 7. Briefly: Binding affinity to human recombinant 5-HT7 receptor expressed in CHO cells after 30 mins by radioligand displacement assay. The test is classed as cell-based. The method, boiled down:
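Membranes from receptor-expressing cells harvested at 80% confluence, homogenised and pelleted at 48,000 × g for 90 min, then protein-quantified by Bradford. Competition with 5 nmol/L [3H]5-HT and test compound for 30 min at 25 °C in 50 mM Tris-HCl pH 7.4 containing pargyline, 4 mmol/L CaCl2 and 0.05% ascorbic acid. Non-specific binding measured with excess cold 5-HT; bound radioligand separated by filtration. Ki derived from IC50 by Cheng-Prusoff; mean of four determinations in duplicate.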

5-hydroxytryptamine receptor 6 (Homo sapiens), sequence (P50406 whole entry): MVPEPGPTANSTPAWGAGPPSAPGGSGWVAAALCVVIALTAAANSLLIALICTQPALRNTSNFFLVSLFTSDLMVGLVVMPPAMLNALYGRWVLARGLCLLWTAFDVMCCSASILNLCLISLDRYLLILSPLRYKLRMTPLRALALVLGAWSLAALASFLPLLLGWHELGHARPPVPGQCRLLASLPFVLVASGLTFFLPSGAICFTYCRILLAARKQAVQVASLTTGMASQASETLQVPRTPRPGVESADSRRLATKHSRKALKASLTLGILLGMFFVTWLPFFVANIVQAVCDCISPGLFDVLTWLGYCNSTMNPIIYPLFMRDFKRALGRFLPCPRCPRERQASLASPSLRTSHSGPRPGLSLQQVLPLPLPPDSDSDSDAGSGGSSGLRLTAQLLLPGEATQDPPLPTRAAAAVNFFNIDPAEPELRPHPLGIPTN
5-hydroxytryptamine receptor 5A (Homo sapiens), sequence (P47898 whole entry): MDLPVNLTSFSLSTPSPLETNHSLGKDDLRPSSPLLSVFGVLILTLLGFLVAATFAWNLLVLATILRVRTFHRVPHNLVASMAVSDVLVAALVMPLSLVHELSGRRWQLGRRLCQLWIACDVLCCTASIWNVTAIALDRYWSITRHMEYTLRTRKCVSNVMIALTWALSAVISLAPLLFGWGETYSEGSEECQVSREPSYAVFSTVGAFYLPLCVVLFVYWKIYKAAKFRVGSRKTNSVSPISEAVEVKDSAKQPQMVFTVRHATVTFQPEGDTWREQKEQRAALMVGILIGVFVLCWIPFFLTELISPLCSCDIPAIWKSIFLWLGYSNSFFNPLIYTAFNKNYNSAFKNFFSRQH
5-hydroxytryptamine receptor 2B (Homo sapiens), sequence (P41595 whole entry): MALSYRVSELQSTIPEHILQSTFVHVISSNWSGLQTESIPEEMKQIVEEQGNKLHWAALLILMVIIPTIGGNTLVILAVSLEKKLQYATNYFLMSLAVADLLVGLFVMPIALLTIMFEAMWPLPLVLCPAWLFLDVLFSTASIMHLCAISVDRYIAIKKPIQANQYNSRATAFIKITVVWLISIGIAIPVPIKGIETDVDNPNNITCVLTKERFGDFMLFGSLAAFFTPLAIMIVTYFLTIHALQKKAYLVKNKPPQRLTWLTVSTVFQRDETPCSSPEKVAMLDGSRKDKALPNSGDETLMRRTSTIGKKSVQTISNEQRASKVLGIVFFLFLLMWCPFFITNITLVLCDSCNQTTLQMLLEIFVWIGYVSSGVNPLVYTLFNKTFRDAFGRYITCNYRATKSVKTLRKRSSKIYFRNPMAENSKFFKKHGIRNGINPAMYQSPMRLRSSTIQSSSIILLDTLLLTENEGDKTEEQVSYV
5-hydroxytryptamine receptor 2A (Homo sapiens), sequence (P28223 whole entry): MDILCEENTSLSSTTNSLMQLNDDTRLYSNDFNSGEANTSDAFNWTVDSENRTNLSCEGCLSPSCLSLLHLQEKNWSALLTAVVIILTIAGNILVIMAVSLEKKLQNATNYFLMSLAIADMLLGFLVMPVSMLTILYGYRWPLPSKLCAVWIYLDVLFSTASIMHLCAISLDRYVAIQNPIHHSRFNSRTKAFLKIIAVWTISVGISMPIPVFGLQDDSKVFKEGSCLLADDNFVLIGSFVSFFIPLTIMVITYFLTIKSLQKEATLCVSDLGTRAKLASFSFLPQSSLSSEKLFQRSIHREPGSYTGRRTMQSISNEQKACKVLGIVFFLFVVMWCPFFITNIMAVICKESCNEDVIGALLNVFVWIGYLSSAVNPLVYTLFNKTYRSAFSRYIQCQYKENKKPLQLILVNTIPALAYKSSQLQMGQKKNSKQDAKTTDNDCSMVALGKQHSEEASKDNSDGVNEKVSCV

Consider `CN(CCN1CCN(c2ccccc2)CC1)c1cccc(NS(C)(=O)=O)c1`, for which the Ki in test [1] stood at 57 nM. For the same molecule, the % serotonin response in test [2] was 48%.
In test [1], `CN(CCCN1CCN(c2ccccc2)CC1)c1cccc(F)c1` registered an inhibitory constant (Ki) of 112 nM.
Consider `Oc1cccc(NCCN2CCN(c3ccccc3)CC2)c1`, for which affinity in test [1] was put at a Ki of 252 nM.
`CN(CCCCCCN1CCN(c2cccc3ccccc23)CC1)c1cccc(O)c1`: in test [1], the Ki amounted to 39.4 nM.
`Cc1[nH]c2ccc(O)cc2c1CCN1CCN(c2cccc3ccccc23)CC1` had an inhibition constant (Ki) in [1] of 12.8 nM.
Consider `OCc1cccc(NCCCN2CCN(c3ccccc3)CC2)c1`, for which the Ki in [1] turned out to be 109 nM.
Take `Oc1cccc(OCCN2CCN(c3ccccc3)CC2)c1`: the inhibition came to 42% in test [3] and 21% in test [4].
`CN(CCN1CCN(c2ccccc2)CC1)c1cccc([N+](=O)[O-])c1` gave a Ki in [1] of 332 nM.
For `CN(CCCN1CCN(c2ccccc2)CC1)c1cccc(Cl)c1`, the inhibition constant (Ki) in test [1] was 179 nM.
Same read-out and setting: the same measure for `Oc1cccc(N(CCCN2CCN(c3ccccc3)CC2)Cc2ccccc2)c1`: 92.5 nM.
Same read-out and setting: the same measure for `CCN(CCCCCCN1CCN(c2ccccc2)CC1)c1cccc(O)c1`: 191 nM.
In turn, `CN(CCCCCCN1CCN(c2ccccc2)CC1)c1cccc(O)c1` displayed a Ki in test [1] of 12 nM. Besides, in test [2], the % serotonin response was 56%.
In test [1], `Oc1cccc(CCCCN2CCN(c3ccccc3)CC2)c1` showed a Ki of 3.1 nM.
On to `Cc1cccc(N(C)CCCN2CCN(c3ccccc3)CC2)c1`, for which the Ki in [1] is 84.8 nM.
As to `CN(CCCN1CCN(c2ccc3ccccc3c2)CC1)c1cccc(O)c1`, the affinity in [1], expressed as Ki, was 434 nM.
As for `Oc1ccc2[nH]cc(CCN3CCN(c4cccc5ccccc45)CC3)c2c1`, the Ki in test [1] and in test [15] was 11.6 nM each time. The inhibition in [5] is 100%; in [6], 74%; in test [7], 99%; in [8] it was 100%; in test [9] it was 98%; in [10] it was 98%. Also, the inhibition in [11] was 15%; in test [12] it was 7%; in test [13], 94%; in test [14], 76%.
In turn, `CCCN(CCCN1CCN(c2ccccc2)CC1)c1cccc(O)c1` registered a Ki in test [1] of 20.8 nM.
In the case of `CN(CCCN1CCN(c2ccccc2)CC1)c1cccc(Br)c1`, the inhibition constant Ki in test [1] is 161 nM.
`Oc1cccc2c1CC(N1CCN(c3ccccc3)CC1)CC2` (racemic) registered an inhibition constant Ki in test [1] of 81.4 nM.
With `Oc1cccc(N(CCCCCCN2CCN(c3ccccc3)CC2)Cc2ccccc2)c1`, the Ki in [1] worked out at 138 nM.
`O=S(=O)(c1ccccc1)N(CCCN1CCN(c2ccccc2)CC1)c1cccc(O)c1` displayed a Ki in [1] of 12.1 nM.
For the molecule `O=Cc1cccc(NCCCN2CCN(c3ccccc3)CC2)c1`, in test [1], the affinity, expressed as Ki, was 13.2 nM.
Still for that read-out and setting: the same measure for `Oc1cccc(NCCCN2CCN(c3ccccc3)CC2)c1`: 10.1 nM.
In test [1], `NC(=O)c1cccc(NCCCN2CCN(c3ccccc3)CC2)c1` displayed a Ki of 63.3 nM.
Take `Oc1cccc(N(CCCN2CCN(c3ccccc3)CC2)c2ccccc2)c1`: the inhibition constant Ki in test [1] came to 90.1 nM.
Turning to `CN(CCCN1CCN(c2cccc3ccccc23)CC1)c1cccc(O)c1`, in [1], the inhibition constant (Ki) worked out at 2.9 nM.
With `CN(CCCCCCN1CCN(c2ccnc3cc(Cl)ccc23)CC1)c1cccc(O)c1`, the inhibition came to 74% in test [3] and 28% in [4].
As for `CN(CCCCCCN1CCN(c2cccc(C(F)(F)F)c2)CC1)c1cccc(O)c1`, the affinity in [1], expressed as Ki, was 95.6 nM.
In test [1], `CN(CCCN1CCN(c2ccccc2)CC1)c1cccc(NS(C)(=O)=O)c1` yielded a Ki of 39.6 nM.
Take `CN(CCN1CCN(Cc2ccccc2)CC1)c1cccc(O)c1`: the inhibition turned out to be 82% in test [3] and 42% in test [4].
In test [1], `CN(CCCCCN1CCN(c2ccccc2)CC1)c1cccc(O)c1` came in with a Ki of 16.7 nM. In [2], the % serotonin response turned out to be 69%.
On to `COC(=O)c1cccc(NCCCN2CCN(c3ccccc3)CC2)c1`, for which the inhibition constant Ki in test [1] came out at 77.9 nM.
`Oc1cccc(CCCN2CCN(c3ccccc3)CC2)c1`: the Ki in test [1] turned out to be 40 nM.
With `CN(C(=O)CCCCCN1CCN(c2cccc3ccccc23)CC1)c1cccc(O)c1`, the Ki in test [1] and in [15] was 8.1 nM throughout. In addition, the inhibition in [5] came to 99%; in [6], 69%; in test [7], 100%; in [8], 99%; in test [9] it was 101%; in [10], 98%. Moreover, the inhibition is 6% in test [11], 16% in [12], 70% in test [13] and 71% in [14].
Turning to `Oc1ccc2[nH]cc(CCN3CCN(c4cccc(-c5ccccc5)c4)CC3)c2c1`, the inhibition in test [3] was 88%; in test [4], 42%.
In test [1], `CN(CCCN1CCC(N(c2ccccc2)c2ccccc2)CC1)c1cccc(O)c1` yielded an inhibition constant Ki of 310 nM.
Same read-out and setting: the same measure for `CC(=O)Nc1cccc(N(C)CCCN2CCN(c3ccccc3)CC2)c1`: 161 nM; for `CN(CCCN1CCC(c2ccccc2)(c2ccccc2)CC1)c1cccc(O)c1`: 242 nM.
On to `CN(CCCCCCN1CCC(c2ccccc2)CC1)c1cccc(O)c1`, for which the affinity in [1] corresponds to a Ki of 226 nM.
Regarding `CN(CCN1CCN(c2ccccc2)CC1)c1cccc(O)c1`, the inhibition constant Ki in test [1] is 161 nM.
In test [1], `CCc1[nH]c2ccc(O)cc2c1CCN1CCN(c2cccc3ccccc23)CC1` registered an inhibition constant (Ki) of 6.6 nM.
Regarding `CN(CCN1CCN(c2ccccc2)CC1)c1cccc(N)c1`, the results for the inhibition in [3] and in test [4] were 85% and 40%, respectively.

Values taken from ChEMBL document CHEMBL3259775, “Towards the development of 5-HT₇ ligands combining serotonin-like and arylpiperazine moieties” (Eur J Med Chem, 2014).
